Assay results taken from ChEMBL document CHEMBL1149503, “Growth inhibition of human cancer cells in vitro by T-type calcium channel blockers” (Bioorg Med Chem Lett, 2006).
Activity calls are given as the source filed them. The rule behind the calls is not given here.

How the values were obtained:
A549 = test: Inhibition of human A549 cell growth by SRB assay; type: functional
Method in brief: (§1)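 Cells grown in RPMI 1640 with 10% heat-inactivated FBS, 37 °C, 5% CO2. Seeded, exposed to various sample concentrations in triplicate for 72 h, then formalin-fixed 30 min at room temperature. Stained with 0.4% SRB 30 min, washed with 1% acetic acid, bound dye dissolved in 10 mM unbuffered Tris base, OD read at 520 nm. GI50 from dose–response curves, three independent experiments.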

HCT-15 = test: Inhibition of human HCT15 cell growth by SRB assay; type: functional; method in brief: as §1
[1] = molecular target: Voltage-dependent T-type calcium channel subunit alpha-1G (Homo sapiens) (UniProt O43497); test: Inhibition of T type calcium channel subunit alpha-1G at 10 uM in HEK293 cells; type: cell-based
Chain of Voltage-dependent T-type calcium channel subunit alpha-1G (Homo sapiens) (O43497 whole entry): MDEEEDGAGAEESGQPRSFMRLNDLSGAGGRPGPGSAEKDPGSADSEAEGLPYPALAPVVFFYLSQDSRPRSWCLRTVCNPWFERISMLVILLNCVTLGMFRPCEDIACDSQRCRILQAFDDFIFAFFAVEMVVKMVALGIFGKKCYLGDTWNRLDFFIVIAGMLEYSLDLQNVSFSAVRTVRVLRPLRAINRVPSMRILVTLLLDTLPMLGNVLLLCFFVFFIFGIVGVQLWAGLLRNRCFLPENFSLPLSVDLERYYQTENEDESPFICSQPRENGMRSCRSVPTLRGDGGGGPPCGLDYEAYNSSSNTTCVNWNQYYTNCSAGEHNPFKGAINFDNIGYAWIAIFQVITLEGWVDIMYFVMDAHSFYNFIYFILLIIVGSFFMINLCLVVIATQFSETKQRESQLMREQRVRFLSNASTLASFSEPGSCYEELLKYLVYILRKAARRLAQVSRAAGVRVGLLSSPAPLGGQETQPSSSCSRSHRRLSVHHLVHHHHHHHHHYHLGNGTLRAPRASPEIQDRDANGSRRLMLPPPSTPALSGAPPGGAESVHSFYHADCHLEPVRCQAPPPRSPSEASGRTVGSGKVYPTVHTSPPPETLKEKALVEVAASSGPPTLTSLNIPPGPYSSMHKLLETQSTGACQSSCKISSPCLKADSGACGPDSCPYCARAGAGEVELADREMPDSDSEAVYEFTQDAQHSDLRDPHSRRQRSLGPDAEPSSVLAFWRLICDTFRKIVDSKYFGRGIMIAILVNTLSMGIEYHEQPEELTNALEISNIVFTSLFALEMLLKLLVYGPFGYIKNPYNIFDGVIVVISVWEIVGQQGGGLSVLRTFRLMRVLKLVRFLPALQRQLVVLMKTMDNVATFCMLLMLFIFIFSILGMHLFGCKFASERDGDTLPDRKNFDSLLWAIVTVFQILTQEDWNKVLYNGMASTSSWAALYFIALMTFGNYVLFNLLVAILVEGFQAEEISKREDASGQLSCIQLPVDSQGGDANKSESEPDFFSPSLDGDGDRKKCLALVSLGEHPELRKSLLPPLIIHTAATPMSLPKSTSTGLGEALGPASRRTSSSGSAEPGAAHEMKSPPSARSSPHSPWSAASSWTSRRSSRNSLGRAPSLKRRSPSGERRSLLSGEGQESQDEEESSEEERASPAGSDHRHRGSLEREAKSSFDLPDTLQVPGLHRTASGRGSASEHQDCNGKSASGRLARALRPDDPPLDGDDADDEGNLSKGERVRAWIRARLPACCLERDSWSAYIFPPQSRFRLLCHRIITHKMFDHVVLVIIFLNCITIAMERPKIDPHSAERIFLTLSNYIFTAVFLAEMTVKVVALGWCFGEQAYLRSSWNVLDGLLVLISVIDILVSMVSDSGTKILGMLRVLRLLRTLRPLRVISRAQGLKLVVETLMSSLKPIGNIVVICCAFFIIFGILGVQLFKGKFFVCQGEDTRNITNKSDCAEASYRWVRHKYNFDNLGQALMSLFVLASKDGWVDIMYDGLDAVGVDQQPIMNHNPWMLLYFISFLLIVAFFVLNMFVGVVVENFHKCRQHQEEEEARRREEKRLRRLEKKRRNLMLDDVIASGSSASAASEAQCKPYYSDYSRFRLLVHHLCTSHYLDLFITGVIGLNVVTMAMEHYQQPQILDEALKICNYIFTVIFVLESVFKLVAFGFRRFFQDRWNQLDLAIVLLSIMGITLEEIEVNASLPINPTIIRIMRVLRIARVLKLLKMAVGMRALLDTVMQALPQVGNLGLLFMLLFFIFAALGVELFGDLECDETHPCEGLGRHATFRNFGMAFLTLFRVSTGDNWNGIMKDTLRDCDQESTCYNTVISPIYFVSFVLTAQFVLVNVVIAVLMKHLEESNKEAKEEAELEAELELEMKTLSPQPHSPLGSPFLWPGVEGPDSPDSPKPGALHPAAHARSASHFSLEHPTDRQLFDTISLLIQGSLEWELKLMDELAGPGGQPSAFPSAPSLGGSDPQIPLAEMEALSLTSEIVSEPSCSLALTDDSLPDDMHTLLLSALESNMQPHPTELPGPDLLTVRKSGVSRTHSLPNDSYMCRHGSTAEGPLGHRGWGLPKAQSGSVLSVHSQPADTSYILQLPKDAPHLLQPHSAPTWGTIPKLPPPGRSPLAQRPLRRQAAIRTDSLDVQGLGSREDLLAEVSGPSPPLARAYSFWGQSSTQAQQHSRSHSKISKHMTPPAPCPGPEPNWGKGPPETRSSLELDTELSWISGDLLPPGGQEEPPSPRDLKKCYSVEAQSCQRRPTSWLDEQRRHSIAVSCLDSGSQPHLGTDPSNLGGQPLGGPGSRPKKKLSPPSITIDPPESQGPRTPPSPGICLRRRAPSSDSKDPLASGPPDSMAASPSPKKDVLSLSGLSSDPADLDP
Method in brief: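 Whole-cell patch clamp on α1G T-type channel expressed in HEK293 cells, test compound at 10 µM. Currents evoked every 15 s by 50 ms depolarizing step from 100 to 30 mV (signs as printed). % inhibition = 100[(C−D)/C], C and D being peak current before and with drug. Three independent experiments.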

SK-OV-3 = test: Inhibition of human SKOV3 cell growth by SRB assay; type: functional; method in brief: as §1
HEK293 = test: Cytotoxicity against HEK293 cells at 100 uM; type: functional, cell-based; conditions: Homo sapiens
KB = test: Inhibition of human KB cell growth by SRB assay; type: functional; method in brief: as §1
[2] = molecular target: Voltage-dependent N-type calcium channel subunit alpha-1B (Homo sapiens) (UniProt Q00975); test: Inhibition of N type calcium channel subunit Alpha-1B at 10 uM in HEK293 cells; type: cell-based
Chain of Voltage-dependent N-type calcium channel subunit alpha-1B (Homo sapiens) (Q00975 whole entry, looked up): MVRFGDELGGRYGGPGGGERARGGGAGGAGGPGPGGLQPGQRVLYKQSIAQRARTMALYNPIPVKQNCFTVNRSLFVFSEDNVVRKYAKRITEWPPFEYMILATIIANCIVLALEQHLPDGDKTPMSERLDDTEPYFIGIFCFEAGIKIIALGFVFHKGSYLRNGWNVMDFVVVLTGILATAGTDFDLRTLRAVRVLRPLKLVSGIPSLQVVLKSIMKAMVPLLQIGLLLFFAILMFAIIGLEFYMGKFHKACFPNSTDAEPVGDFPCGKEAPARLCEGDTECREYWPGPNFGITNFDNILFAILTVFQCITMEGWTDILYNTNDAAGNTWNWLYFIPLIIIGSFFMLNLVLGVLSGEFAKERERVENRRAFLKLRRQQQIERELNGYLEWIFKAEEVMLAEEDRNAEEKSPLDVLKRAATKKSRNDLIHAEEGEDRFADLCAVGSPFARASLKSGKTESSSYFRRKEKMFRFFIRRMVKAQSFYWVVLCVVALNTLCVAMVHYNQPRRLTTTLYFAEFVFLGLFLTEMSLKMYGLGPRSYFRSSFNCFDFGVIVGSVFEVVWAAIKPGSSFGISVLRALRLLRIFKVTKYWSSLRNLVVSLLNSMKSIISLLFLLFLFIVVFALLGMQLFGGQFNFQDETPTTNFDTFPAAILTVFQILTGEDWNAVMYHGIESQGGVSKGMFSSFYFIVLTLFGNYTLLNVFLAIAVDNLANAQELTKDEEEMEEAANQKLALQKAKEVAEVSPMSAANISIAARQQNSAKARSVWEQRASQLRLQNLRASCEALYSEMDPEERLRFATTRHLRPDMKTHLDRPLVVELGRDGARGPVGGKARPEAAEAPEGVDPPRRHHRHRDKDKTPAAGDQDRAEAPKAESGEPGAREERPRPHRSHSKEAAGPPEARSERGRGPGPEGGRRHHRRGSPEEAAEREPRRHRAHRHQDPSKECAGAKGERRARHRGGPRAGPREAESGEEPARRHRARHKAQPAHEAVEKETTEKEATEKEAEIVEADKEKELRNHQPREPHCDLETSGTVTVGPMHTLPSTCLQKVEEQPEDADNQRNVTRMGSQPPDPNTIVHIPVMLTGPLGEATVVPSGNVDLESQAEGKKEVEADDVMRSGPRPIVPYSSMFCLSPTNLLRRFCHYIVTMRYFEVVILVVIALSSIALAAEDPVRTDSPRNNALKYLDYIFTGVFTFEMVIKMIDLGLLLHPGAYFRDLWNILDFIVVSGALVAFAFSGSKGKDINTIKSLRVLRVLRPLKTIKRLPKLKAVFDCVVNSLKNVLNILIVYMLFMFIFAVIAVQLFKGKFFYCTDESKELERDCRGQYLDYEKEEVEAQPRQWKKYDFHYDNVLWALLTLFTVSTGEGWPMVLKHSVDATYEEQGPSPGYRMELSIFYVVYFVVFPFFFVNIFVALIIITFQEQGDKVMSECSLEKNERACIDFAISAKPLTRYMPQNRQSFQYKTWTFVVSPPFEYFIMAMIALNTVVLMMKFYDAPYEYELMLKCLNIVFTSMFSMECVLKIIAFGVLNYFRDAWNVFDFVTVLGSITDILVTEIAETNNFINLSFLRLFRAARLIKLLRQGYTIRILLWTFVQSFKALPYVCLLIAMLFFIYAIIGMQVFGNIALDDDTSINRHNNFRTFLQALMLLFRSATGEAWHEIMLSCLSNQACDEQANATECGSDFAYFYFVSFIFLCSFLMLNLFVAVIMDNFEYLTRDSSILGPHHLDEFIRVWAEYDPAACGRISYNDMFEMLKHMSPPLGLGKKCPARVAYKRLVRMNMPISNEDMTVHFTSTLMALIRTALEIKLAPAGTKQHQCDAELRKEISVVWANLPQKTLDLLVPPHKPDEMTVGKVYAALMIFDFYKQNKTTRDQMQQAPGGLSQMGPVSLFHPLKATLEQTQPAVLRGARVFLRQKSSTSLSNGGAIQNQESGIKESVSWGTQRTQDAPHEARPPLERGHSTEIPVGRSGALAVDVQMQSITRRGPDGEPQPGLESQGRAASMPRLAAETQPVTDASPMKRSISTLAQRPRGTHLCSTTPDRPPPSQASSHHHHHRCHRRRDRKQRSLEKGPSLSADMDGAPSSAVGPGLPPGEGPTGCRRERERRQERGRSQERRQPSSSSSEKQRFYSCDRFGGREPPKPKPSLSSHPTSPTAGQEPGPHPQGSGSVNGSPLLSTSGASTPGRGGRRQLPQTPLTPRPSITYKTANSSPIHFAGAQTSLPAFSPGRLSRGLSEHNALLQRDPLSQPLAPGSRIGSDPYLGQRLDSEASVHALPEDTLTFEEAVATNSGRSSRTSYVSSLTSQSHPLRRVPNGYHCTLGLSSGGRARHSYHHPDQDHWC

SK-MEL-2 = test: Inhibition of human SK-MEL-2 cell growth by SRB assay; type: functional, cell-based; method in brief: as §1
[3] = test system: T-type calcium channel Cav3.1 (α1G); test: Inhibition of T-type calcium channel Cav3.1; conditions: Homo sapiens

GI50 (A549) [µM] | GI50 (HCT-15) [µM] | inhibition [1] [%] | GI50 (SK-OV-3) [µM] | GI50 (KB) [µM] | inhibition [2] [%] | GI50 (SK-MEL-2) [µM] | Activity [2] | IC50 [3] [µM] | Compound | Activity (HEK293)
95.1 | 74.2 | 59.3 | 77.8 | 108 | 9.3 | 42.5 |  |  | CCN1C(N2CCCCC2)=Nc2ccccc2C1CC(=O)NCc1ccccc1 (centres undefined) | Not toxic
66.1 | 38.6 | 62.7 | 46.5 | 41.6 |  | 31.4 | inactive |  | CCN1C(N(C)C)=Nc2ccccc2C1CC(=O)NCc1ccc(NS(=O)(=O)c2ccc(F)cc2)cc1 (centres undefined) | Not toxic
36.6 | 33.9 |  | 39.3 | 37.1 | 8.9 | 30.7 |  |  | Nc1ccc(CNC(=O)CC2c3ccccc3N=C(N3CCCCC3)N2c2ccccc2)cc1 (centres undefined) | Not toxic
3.39 | 3.64 |  | 3.24 | 3.77 |  | 3.32 | inactive | 0.56 | COC(=O)CC1c2ccccc2N=C(NCCCCCN)N1c1ccc(-c2ccccc2)cc1 (centres undefined) | Not toxic
3.06 | 2.8 |  | 2.93 | 3.11 | 14.1 | 2.7 |  | 0.17 | Cc1ccc(S(=O)(=O)Nc2ccc(CNC(=O)CC3c4ccccc4N=C(N4CCCCC4)N3c3ccccc3)cc2)cc1 (centres undefined) | Not toxic
> 200 | > 200 | 34.4 | > 200 | > 200 | 27.6 | 50.2 |  |  | CCN1C(N(C)C)=Nc2ccccc2C1CC(=O)NCc1ccccc1 (centres undefined) | Not toxic
39.2 | 33.9 | 81.3 | 33.4 | 33.8 | 8.9 | 24.2 |  |  | CCN1C(N(C)C)=Nc2ccccc2C1CC(=O)NCc1ccc(NS(=O)(=O)c2ccc(C)cc2)cc1 (centres undefined) | Not toxic
23 | 25.7 | 91.3 | 22.8 | 22.3 |  | 3.52 | inactive | 0.96 | CCN1C(N2CCCCC2)=Nc2ccccc2C1CC(=O)NCc1ccc(NS(=O)(=O)c2ccc(C)cc2)cc1 (centres undefined) | Not toxic
